Results as given in ChEMBL document CHEMBL4346709, “Design and Optimization Leading to an Orally Active TTK Protein Kinase Inhibitor with Robust Single Agent Efficacy” (J Med Chem, 2019).
Activity calls are given as the source filed them. The calls are words filed in the database; no cut-off is given here.

What was measured:
Mus musculus = assay: Inhibition of mitosis in human CAL51 cells xenografted in CB17 SCID mouse assessed reduction in pHH3 ser10 level at 30 mg/kg, po administered as single dose measured after 1 hr by MSD electrochemiluminescent immunoassay; format: functional, organism-based
Summary of the method: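 CB17 SCID mice bearing CAL-51 tumours of 300-500 mm3 given compound orally. At preset time points the mice were euthanised and the tumours dissected and snap-frozen in liquid nitrogen. pHH3 Ser10 or cleaved caspase measured by MSD electrochemiluminescent immunoassay kit. Data are mean ± SEM.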

[1] = biological target: T1, Dual specificity protein kinase CLK2 (Homo sapiens, UniProt P49760); assay: Inhibition of recombinant human GST-tagged CLK2 catalytic domain (137 to 498 residues) expressed in baculovirus expression system at 3 uM by Z'-LYTE assay relative to control
Summary of the method: (§1)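 Kinase selectivity panel: single-point assessment at 3 µM, n=1.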
Target sequence in this assay (P49760 whole entry, looked up, the tested form may be a part): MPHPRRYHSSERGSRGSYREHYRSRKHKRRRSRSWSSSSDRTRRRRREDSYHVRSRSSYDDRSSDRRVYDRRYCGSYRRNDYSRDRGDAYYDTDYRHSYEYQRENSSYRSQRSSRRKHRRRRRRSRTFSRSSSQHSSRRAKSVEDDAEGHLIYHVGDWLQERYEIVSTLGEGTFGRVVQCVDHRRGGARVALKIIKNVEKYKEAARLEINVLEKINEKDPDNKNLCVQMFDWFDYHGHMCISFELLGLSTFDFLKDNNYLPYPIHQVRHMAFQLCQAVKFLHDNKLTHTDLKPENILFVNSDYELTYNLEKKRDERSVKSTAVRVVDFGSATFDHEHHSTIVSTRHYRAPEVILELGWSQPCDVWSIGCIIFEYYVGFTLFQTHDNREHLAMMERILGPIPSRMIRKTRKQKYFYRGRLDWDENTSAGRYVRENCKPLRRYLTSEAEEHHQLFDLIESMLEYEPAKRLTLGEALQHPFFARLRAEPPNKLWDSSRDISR

CAL-51 [2] = assay: Antitumor activity against human CAL51 cells xenografted in po dosed CB17 SCID mouse assessed as tumor growth inhibition administered every seven days for 16 days and measured twice per week up to 31 days by caliper method; format: functional, organism-based
Summary of the method: (§2)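 Female CB17 SCID mice, 6-8 weeks old, inoculated subcutaneously with 2×10^6 CAL-51 cells. Oral dosing once weekly (QW) at 30-120 mg/kg, or 30 mg/kg BID QW, for 16 days, against vehicle control. Tumour long and short axes measured twice weekly by digital caliper; volume = width² × length/2. Values are TGI; data are mean ± SEM.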

[3] = biological target: T2, Mitogen-activated protein kinase 10 (Homo sapiens, UniProt P53779); assay: Inhibition of recombinant human full length N-terminal GST-tagged JNK3 expressed in baculovirus expression system by Z'-LYTE assay
T2 sequence (P53779 whole entry): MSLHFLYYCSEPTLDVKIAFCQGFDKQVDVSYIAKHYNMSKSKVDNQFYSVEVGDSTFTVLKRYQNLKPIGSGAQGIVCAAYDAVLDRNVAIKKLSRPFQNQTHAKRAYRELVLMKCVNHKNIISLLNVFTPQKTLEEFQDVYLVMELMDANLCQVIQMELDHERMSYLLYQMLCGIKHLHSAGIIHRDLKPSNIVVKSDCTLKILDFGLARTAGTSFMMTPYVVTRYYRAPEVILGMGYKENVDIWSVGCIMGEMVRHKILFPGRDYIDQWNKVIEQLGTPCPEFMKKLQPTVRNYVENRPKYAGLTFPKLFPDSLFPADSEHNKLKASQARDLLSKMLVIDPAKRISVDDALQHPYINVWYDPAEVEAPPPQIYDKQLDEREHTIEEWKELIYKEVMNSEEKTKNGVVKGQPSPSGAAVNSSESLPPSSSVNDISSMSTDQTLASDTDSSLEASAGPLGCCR

[4] = Cmax in rat at 10 mg/kg, po; format: ADME, organism-based; set-up: dose 10 mg/kg, route oral; settings: in vivo
Summary of the method: (§3)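 Rat oral PK at 10 mg/kg. Compound is given as a solution in CMCT (0.5% CMC/0.25% tween-80) or formulated in 5% TPGS, 10% captisol, 50 mM citrate buffer. Cmax and AUC are recorded.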

[5] = biological target: T1, Dual specificity protein kinase CLK2; assay: Inhibition of recombinant human GST-tagged CLK2 catalytic domain (137 to 498 residues) expressed in baculovirus expression system by Z'-LYTE assay
Target sequence in this assay (P49760 whole entry, the tested form may be a part): as the sequence (P49760 whole entry, looked up, the tested form may be a part) above

[6] = biological target: T2, Mitogen-activated protein kinase 10; assay: Inhibition of recombinant human full length N-terminal GST-tagged JNK3 expressed in baculovirus expression system at 3 uM by Z'-LYTE assay relative to control; summary of the method: as §1
Homo sapiens [7] = species on record: Homo sapiens; assay: (§4) Selectivity ratio of IC50 for recombinant human GST-tagged LRRK2 catalytic domain (970 to 2527 residues) expressed in baculovirus expression system to IC50 for inhibition of Kinase Tracer 236 binding to recombinant human full-length GST-tagged TTk expressed in baculovirus expression system
[8] = AUC in rat at 10 mg/kg, po; format: ADME, organism-based; settings: in vivo; summary of the method: as §3
[9] = AUC in CB17 SCID mouse at 30 mg/kg, po; format: ADME, organism-based; settings: in vivo
Summary of the method: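 Oral PK in SCID mice at 30 mg/kg. Compound is formulated either in CMCT (0.5% CMC/0.25% tween-80) or in 5% TPGS, 10% captisol, 50 mM citrate buffer, depending on compound. Cmax and AUC are measured.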

[10] = biological target: Mitogen-activated protein kinase 8 (Homo sapiens, UniProt P45983); assay: Inhibition of recombinant human full length His-tagged JNK1 expressed in baculovirus expression system by Z'-LYTE assay
Mitogen-activated protein kinase 8, sequence (P45983 whole entry): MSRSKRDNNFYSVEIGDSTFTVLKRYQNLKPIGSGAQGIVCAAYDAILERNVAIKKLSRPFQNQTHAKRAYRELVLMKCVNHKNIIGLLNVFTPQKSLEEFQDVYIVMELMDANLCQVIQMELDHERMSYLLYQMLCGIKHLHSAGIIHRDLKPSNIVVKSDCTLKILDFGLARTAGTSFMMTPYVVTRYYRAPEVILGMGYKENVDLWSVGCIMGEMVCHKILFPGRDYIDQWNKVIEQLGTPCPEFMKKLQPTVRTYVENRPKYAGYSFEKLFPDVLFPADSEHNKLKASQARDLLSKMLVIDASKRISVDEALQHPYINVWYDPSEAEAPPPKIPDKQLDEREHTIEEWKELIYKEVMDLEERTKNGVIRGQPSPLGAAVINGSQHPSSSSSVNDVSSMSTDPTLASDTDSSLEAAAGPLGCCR

[11] = biological target: T3, Dual specificity protein kinase TTK (Homo sapiens, UniProt P33981); assay: Inhibition of TTK in human CAL51 cells assessed as decrease in phosphorylated KNL-1 T943 levels after 1 hr by Western blot analysis; format: cell-based
T3 sequence (P33981 whole entry): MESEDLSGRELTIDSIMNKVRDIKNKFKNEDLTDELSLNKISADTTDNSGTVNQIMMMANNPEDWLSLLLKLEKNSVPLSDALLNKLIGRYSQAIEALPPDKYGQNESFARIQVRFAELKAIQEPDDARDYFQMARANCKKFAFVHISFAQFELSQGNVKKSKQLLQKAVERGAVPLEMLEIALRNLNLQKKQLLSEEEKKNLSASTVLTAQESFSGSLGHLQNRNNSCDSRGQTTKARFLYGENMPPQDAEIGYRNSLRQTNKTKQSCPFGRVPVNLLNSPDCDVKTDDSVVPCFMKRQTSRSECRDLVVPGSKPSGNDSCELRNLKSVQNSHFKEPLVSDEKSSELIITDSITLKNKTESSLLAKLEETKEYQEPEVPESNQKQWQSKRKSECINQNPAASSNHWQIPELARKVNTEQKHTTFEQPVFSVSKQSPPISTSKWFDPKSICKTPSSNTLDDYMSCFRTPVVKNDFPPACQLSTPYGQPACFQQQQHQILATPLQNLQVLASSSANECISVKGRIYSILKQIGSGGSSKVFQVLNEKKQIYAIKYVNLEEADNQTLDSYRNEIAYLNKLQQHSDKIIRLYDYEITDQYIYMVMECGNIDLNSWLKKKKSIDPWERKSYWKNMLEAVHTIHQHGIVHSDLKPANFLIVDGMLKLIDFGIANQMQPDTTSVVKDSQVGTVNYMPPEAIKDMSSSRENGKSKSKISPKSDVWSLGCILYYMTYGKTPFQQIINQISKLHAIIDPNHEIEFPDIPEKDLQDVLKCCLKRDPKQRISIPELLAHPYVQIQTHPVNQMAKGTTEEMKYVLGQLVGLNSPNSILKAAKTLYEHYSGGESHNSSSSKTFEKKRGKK

[12] = biological target: T4, Mitogen-activated protein kinase 9 (Homo sapiens, UniProt P45984); assay: Inhibition of recombinant human full length His-tagged JNK2 expressed in baculovirus expression system at 3 uM by Z'-LYTE assay relative to control; summary of the method: as §1
Target sequence in this assay (P45984 whole entry, looked up, the tested form may be a part): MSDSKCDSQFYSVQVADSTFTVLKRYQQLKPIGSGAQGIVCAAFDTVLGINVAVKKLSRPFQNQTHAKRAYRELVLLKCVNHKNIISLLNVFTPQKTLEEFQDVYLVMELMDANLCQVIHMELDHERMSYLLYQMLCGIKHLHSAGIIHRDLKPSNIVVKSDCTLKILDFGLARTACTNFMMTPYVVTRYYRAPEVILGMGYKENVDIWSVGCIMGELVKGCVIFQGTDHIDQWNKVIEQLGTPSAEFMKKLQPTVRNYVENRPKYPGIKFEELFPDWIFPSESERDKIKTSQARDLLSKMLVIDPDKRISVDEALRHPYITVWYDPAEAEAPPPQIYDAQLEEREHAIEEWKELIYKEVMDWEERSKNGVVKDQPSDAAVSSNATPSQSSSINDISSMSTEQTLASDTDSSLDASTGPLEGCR

Homo sapiens [13] = species on record: Homo sapiens; assay: as §4, with “IC50 for inhibition of recombinant human” for “IC50 for recombinant human”, “GST-tagged LRRK2 G2019S mutant catalytic domain” for “GST-tagged LRRK2 catalytic domain”
CAL-51 [14] = assay: Antitumor activity against human CAL51 cells xenografted in CB17 SCID mouse assessed as tumor growth inhibition at 30 mg/kg, po administered every seven days for 16 days and measured twice per week up to 31 days by caliper method relative to control; format: functional; settings: CAL-51, po, read-out: TGI; summary of the method: as §2
[15] = Toxicity in CB17 SCID mouse xenografted with human CAL51 cells assessed as loss of body weight at 30 to 120 mg/kg, po administered every seven days for 16 days and measured up to 31 days; format: organism-based; settings: in vivo
Summary of the method: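 Female CB17 SCID mice bearing subcutaneous CAL-51 xenografts (2×10^6 cells). Oral dosing once weekly at 30-120 mg/kg, or 30 mg/kg BID once weekly, for 16 days. Body weight loss tracked alongside tumour measurements, against vehicle.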

[16] = biological target: T4, Mitogen-activated protein kinase 9; assay: Inhibition of recombinant human full length His-tagged JNK2 expressed in baculovirus expression system by Z'-LYTE assay
Target sequence in this assay (P45984 whole entry, the tested form may be a part): as the sequence (P45984 whole entry, looked up, the tested form may be a part) above

Homo sapiens [17] = species on record: Homo sapiens; assay: Selectivity ratio of IC50 for recombinant human full length His-tagged JNK1 expressed in baculovirus expression system to IC50 for inhibition of Kinase Tracer 236 binding to recombinant human full-length GST-tagged TTk expressed in baculovirus expression system

C[C@@H](Oc1cc(C(=O)N(C)C)ccc1Nc1nc(O[C@H]2CC[C@@](C)(O)CC2)c2c(Cl)c[nH]c2n1)C(F)(F)F
inhibition (Mus musculus): Active | inhibition [1]: > 80% | TGI (CAL-51 [2]): Dose-dependent effect | IC50 [3]: 0.107 nM | Cmax [4]: 4.35 µM | IC50 [5]: 0.261 nM | inhibition [6]: > 80% | Ratio IC50 (Homo sapiens [7]): < 100 | AUC [8]: 26 to 26.3 µM·h | AUC [9]: 22.5 µM·h | IC50 [10]: 0.032 nM | IC50 [11]: 30 nM | inhibition [12]: > 80% | Ratio IC50 (Homo sapiens [13]): < 100 | inhibition in vivo at 30 mg/kg (CAL-51 [14]): 59% | Activity [15]: Non-Toxic | IC50 [16]: 0.059 nM | Ratio IC50 (Homo sapiens [17]): < 100
